Data reported in ChEMBL document CHEMBL3352301, “Novel sulfonyl(thio)urea derivatives act efficiently both as insulin secretagogues and as insulinomimetic compounds” (Eur J Med Chem, 2014).
pKd: −log10 of the molar value. Active and inactive are the calls of the source. The rule behind the calls is not given here.

What was measured:
[1] = tested on: Rattus norvegicus; assay: Antihyperglycemic activity in fasted hyperglycemic Wistar rat assessed as serum glucose level at 10 mg/kg, po measured 15 mins post dose by oral glucose tolerance test (reference value: 177.46 +/- 5.95 mg/dL); format: functional
Summary of the method: (§1)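 Rats fasted at least 16 h (water free) were given glucose 4 g/kg by oral gavage; test compounds 10 mg/kg were gavaged in 0.3% Tween 80. Tail-vein blood was taken before dosing and at 15, 30, 60 and 180 min, then centrifuged. Serum glucose was measured by the glucose oxidase method. Six determinations per group, mean ± S.E.M.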

[2] = tested on: Rattus norvegicus; assay: Antihyperglycemic activity in fasted hyperglycemic Wistar rat assessed as serum glucose level at 10 mg/kg, po measured 30 mins post dose by oral glucose tolerance test (reference value: 190.15 +/- 1.77 mg/dL); format: functional; summary of the method: as §1
[3] = tested on: Rattus norvegicus; assay: Antihyperglycemic activity in fasted hyperglycemic Wistar rat assessed as serum glucose level at 10 mg/kg, po measured 60 mins post dose by oral glucose tolerance test (reference value: 182.55 +/- 6.95 mg/dL); format: functional; summary of the method: as §1
[4] = tested on: Rattus norvegicus; assay: Antihyperglycemic activity in fasted hyperglycemic Wistar rat assessed as serum glucose level at 10 mg/kg, po measured 180 mins post dose by oral glucose tolerance test (reference value: 141.15 +/- 4.47 mg/dL); format: functional; summary of the method: as §1
[5] = tested on: Rattus norvegicus; assay: Insulin secretagogue activity in fasted hyperglycemic Wistar rat assessed as insulin level at 10 mg/kg, po measured 15 mins post dose by ELISA method (reference value: 2.84 +/- 0.002 ng/mL); format: functional
[6] = tested on: Rattus norvegicus; assay: Insulin secretagogue activity in fasted hyperglycemic Wistar rat assessed as insulin level at 10 mg/kg, po measured 30 mins post dose by ELISA method (reference value: 0.75 +/- 0.007 ng/mL); format: functional
[7] = tested on: Rattus norvegicus; assay: Insulin secretagogue activity in fasted hyperglycemic Wistar rat assessed as insulin level at 10 mg/kg, po measured 60 mins post dose by ELISA method (reference value: 0.59 +/- 0.004 ng/mL); format: functional
[8] = tested on: Rattus norvegicus; assay: Insulin secretagogue activity in fasted hyperglycemic Wistar rat assessed as insulinogenic index ratio at 10 mg/kg, po by ELISA method (reference value: 0.66 ng/mg); format: functional
Summary of the method: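 Serum insulin (ELISA) and glucose (glucose oxidase) were sampled from 0 to 60 min after oral glucose 4 g/kg plus compound 10 mg/kg gavage in fasted rats. Incremental areas under the curves were computed. Insulinogenic index = AUC insulin / AUC glucose over 0–60 min.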

[9] = tested on: Rattus norvegicus; assay: Effect on glycogen content in skeletal muscle of fasted hyperglycemic Wistar rat assessed per gram of tissue at 10 mg/kg, po measured 3 hrs post dose (reference value: 8.6 +/- 1 mg/g of tissue); format: functional
[10] = tested on: Rattus norvegicus; assay: Effect on glycogen content in liver of fasted hyperglycemic Wistar rat assessed per gram of tissue at 10 mg/kg, po measured 3 hrs post dose (reference value: 14.6 +/- 1.27 mg/g of tissue); format: functional
[11] = tested on: Rattus norvegicus; assay: Toxicity in fasted hyperglycemic Wistar rat assessed as LDH level at 10 mg/kg, po by spectrophotometry based LDH release assay (reference value: 75.63 +/- 7.08 IU/L); format: organism-based; set-up: dose 10 mg/kg, route oral; conditions: in vivo
[12] = Effect on glucose uptake in Wistar rat soleus muscle assessed per mg of protein at 1 uM by liquid scintillation counting based [14C]-2-deoxy-D-glucose uptake assay (reference value: 0.16 +/- 0.03 nmol glucose/mg protein); format: functional
[13] = Effect on glucose uptake in Wistar rat soleus muscle assessed per mg of protein at 10 uM by liquid scintillation counting based [14C]-2-deoxy-D-glucose uptake assay (reference value: 0.16 +/- 0.03 nmol glucose/mg protein); format: functional
[14] = tested on: Soleus muscle; assay: Stimulation of glucose uptake in Wistar rat soleus muscle assessed as glucose level per mg of protein at 100 uM by liquid scintillation counting based [14C]-2-deoxy-D-glucose uptake assay (reference value: 0.16 +/- 0.03 nmol glucose/mg protein); format: functional
[15] = tested on: Soleus muscle; assay: Stimulation of glucose uptake in Wistar rat soleus muscle at 10 uM in presence of 100 nM PI-3K inhibitor wortmannin by liquid scintillation counting based [14C]-2-deoxy-D-glucose uptake assay; format: functional, tissue-based
Summary of the method: (§2)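 Rat soleus in Krebs-Ringer bicarbonate (37 °C, O2/CO2 95:5, pH 7.4). Inhibitor or modulator (wortmannin 100 nM, H89, PMA 100 nM or cycloheximide) was present through a 30 min preincubation and a 60 min incubation, with or without compound. 14C-2-deoxy-D-glucose was added during incubation only. Uptake by scintillation counting normalised to Lowry protein; n=4 of 3 independent experiments.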

[16] = tested on: Soleus muscle; assay: Stimulation of glucose uptake in Wistar rat soleus muscle at 10 uM in presence of 10 uM PKA inhibitor H89 by liquid scintillation counting based [14C]-2-deoxy-D-glucose uptake assay; format: functional, tissue-based; summary of the method: as §2
[17] = tested on: Soleus muscle; assay: Stimulation of glucose uptake in Wistar rat soleus muscle at 10 uM in presence of 100 nM PMA by liquid scintillation counting based [14C]-2-deoxy-D-glucose uptake assay; format: functional, tissue-based; summary of the method: as §2
[18] = tested on: Soleus muscle; assay: Stimulation of glucose uptake in Wistar rat soleus muscle at 10 uM in presence of 350 uM cycloheximide by liquid scintillation counting based [14C]-2-deoxy-D-glucose uptake assay; format: functional, tissue-based; summary of the method: as §2
[19] = tested on: Soleus muscle; assay: Stimulation of protein synthesis in Wistar rat soleus muscle at 10 uM by liquid scintillation counting based 1-[U-14C]leucine incorporation assay; format: functional, tissue-based
Summary of the method: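 Soleus muscles from fasted rats were preincubated 30 min in Krebs-Ringer bicarbonate (O2/CO2 95:5, pH 7.4), then incubated 60 min with compound and L-[U-14C]leucine. The reaction was stopped with cold TCA (7% final). Incorporation was expressed as cpm/mg protein (Lowry); n=4 of 3 independent experiments.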

[20] = tested on: Soleus muscle; assay: Increase in GLUT4 expression in Wistar rat soleus muscle at 20 uM after 60 mins by polyacrylamide gel electrophoresis and immunoblotting analysis; format: functional, tissue-based
[21] = tested on: Soleus muscle; assay: Increase in GLUT4 expression in Wistar rat soleus muscle at 20 uM after 60 mins in presence of 350 uM cycloheximide by polyacrylamide gel electrophoresis and immunoblotting analysis; format: functional, tissue-based
[22] = tested on: Soleus muscle; assay: Increase in GLUT4 expression in Wistar rat soleus muscle membranes at 10 uM after 60 mins by immunofluorescence analysis; format: functional, cell membranes
Summary of the method: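 Soleus was taken after 60 min in vitro incubation, or 180 min after oral gavage at 10 mg/kg. Tissue was fixed in 4% paraformaldehyde, paraffin-embedded and cut at 5 µm, with citrate antigen retrieval. Sections were stained with mouse anti-GLUT4 (1:500, overnight) then Cy3 anti-mouse, with DAPI counterstain. GLUT4 distribution was assessed qualitatively.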

[23] = tested on: Rattus norvegicus; assay: Increase in GLUT4 expression in soleus muscle membranes of Wistar rat at 10 mg/kg, po after 180 mins by immunofluorescence analysis; conditions: Membrane
[24] = target: ATP-binding cassette sub-family C member 8 (Homo sapiens, UniProt Q09428); assay: Binding affinity to SUR1 (unknown origin)
Sequence of ATP-binding cassette sub-family C member 8 (Q09428 whole entry): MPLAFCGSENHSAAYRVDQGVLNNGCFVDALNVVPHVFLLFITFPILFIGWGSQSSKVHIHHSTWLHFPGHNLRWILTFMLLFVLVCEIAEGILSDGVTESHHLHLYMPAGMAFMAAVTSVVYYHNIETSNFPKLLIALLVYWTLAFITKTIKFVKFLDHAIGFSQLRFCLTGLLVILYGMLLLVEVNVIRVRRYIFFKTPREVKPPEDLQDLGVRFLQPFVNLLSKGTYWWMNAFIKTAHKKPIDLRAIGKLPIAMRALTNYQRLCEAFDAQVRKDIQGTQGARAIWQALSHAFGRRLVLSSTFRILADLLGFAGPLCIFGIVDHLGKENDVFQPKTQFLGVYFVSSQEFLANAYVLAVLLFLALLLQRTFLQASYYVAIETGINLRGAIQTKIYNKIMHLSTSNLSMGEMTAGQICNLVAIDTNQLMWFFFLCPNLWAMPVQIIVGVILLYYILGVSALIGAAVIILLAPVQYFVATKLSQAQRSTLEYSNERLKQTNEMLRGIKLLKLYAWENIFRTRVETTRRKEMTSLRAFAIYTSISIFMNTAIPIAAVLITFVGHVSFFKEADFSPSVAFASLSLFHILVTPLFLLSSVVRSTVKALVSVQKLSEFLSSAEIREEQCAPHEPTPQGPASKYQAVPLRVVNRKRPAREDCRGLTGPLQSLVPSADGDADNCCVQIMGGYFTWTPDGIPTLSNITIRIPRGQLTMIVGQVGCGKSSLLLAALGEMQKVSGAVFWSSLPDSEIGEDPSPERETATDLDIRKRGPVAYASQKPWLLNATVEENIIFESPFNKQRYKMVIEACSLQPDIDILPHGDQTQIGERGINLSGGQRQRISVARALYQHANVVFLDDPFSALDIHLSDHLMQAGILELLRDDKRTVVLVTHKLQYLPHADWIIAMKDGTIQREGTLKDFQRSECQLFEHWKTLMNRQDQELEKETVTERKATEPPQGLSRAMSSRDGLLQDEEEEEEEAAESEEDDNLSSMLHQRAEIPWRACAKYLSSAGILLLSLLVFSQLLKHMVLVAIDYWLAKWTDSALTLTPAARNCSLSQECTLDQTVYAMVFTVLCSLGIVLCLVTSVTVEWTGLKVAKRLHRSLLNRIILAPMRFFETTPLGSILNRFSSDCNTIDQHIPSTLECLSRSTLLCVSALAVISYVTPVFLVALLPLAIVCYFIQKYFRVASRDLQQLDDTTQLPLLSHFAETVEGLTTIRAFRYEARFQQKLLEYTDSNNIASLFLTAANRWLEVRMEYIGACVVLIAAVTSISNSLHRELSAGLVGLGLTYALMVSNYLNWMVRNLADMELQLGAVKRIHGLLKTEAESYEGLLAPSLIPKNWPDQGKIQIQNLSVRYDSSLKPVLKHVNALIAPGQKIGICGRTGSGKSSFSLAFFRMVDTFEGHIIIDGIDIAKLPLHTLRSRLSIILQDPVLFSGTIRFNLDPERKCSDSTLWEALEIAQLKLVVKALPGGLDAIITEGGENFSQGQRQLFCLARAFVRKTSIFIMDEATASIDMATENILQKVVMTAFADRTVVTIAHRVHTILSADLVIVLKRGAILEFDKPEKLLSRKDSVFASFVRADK

O=S(=O)(NC(=S)Nc1ccccc1)c1ccc(CCNS(=O)(=O)c2cccs2)cc1
Activity [1]: 150.23 mg/dL
Activity [2]: 141.6 mg/dL
Activity [3]: 140.96 mg/dL
Activity [4]: 139.26 mg/dL
Activity [5]: 3.01 ng/mL
Activity [6]: 1.19 ng/mL
Activity [7]: 1.46 ng/mL
Ratio [8]: 1.06 ng/mg
Activity [9]: 20.69 mg
Activity [10]: 7.68 mg
Activity [11]: 72.19 IU/L
Activity [12]: 0.35 nmol
Activity [13]: 0.3 nmol
Activity [14]: 0.32 nmol
Activity [15]: inactive
Activity [16]: inactive
Activity [17]: inactive
Activity [18]: inactive
Activity [19]: Active
Activity [20]: Active
Activity [21]: inactive
Activity [22]: Active
Activity [23]: Active

COc1ccc(S(=O)(=O)NCCc2ccc(S(=O)(=O)NC(=S)Nc3ccc(Cl)cc3)cc2)cc1
Activity [1]: 141.45 mg/dL
Activity [2]: 158.69 mg/dL
Activity [3]: 151.74 mg/dL
Activity [4]: 139.54 mg/dL
Activity [5]: 2.69 ng/mL
Activity [6]: 0.71 ng/mL
Activity [7]: 0.52 ng/mL
Ratio [8]: 0.72 ng/mg
Activity [9]: 28.51 mg
Activity [10]: 69.35 mg
Activity [11]: 73.92 IU/L

O=S(=O)(NCCc1ccc(S(=O)(=O)NC(=S)Nc2ccccc2)cc1)c1ccc(F)cc1
Activity [1]: 148.8 mg/dL
Activity [2]: 165.7 mg/dL
Activity [3]: 165.3 mg/dL
Activity [4]: 146.4 mg/dL

Cc1ccc(S(=O)(=O)NCCc2ccc(S(=O)(=O)NC(=S)Nc3ccccc3)cc2)cc1
Activity [1]: 151.25 mg/dL
Activity [2]: 157.14 mg/dL
Activity [3]: 173.51 mg/dL
Activity [4]: 152.6 mg/dL

O=S(=O)(NC(=S)Nc1ccccc1)c1ccc(CCNS(=O)(=O)c2cccc3cccnc23)cc1
Activity [1]: 147.97 mg/dL
Activity [2]: 160.22 mg/dL
Activity [3]: 140.08 mg/dL
Activity [4]: 139.63 mg/dL
Activity [5]: 2.26 ng/mL
Activity [6]: 1.36 ng/mL
Activity [7]: 0.6 ng/mL
Ratio [8]: 0.84 ng/mg
Activity [9]: 9.93 mg
Activity [10]: 11.33 mg
Activity [11]: 71.3 IU/L

COc1ccc(Cl)cc1C(=O)NCCc1ccc(S(=O)(=O)NC(=O)NC2CCCCC2)cc1 [GLYBURIDE]
Activity [1]: 140.49 mg/dL
Activity [2]: 135.24 mg/dL
Activity [3]: 128.34 mg/dL
Activity [4]: 124.28 mg/dL
Activity [5]: 3.83 ng/mL
Activity [6]: 2.66 ng/mL
Activity [7]: 2.46 ng/mL
Ratio [8]: 1.98 ng/mg
Activity [9]: 17.46 mg
Activity [10]: 8.71 mg
Activity [11]: 41.08 IU/L

COc1cc(NC(=O)CO[C@H]2O[C@H](CO)[C@@H](O)[C@H](O)[C@H]2O)c(Cl)cc1C(=O)NCCc1ccc(S(=O)(=O)NC(=O)NC2CCCCC2)cc1
pKd [24]: 8.68

CC(C)c1cc(C(C)C)c(S(=O)(=O)NCCc2ccc(S(=O)(=O)NC(=S)Nc3ccccc3)cc2)c(C(C)C)c1
Activity [1]: 149.51 mg/dL
Activity [2]: 168.72 mg/dL
Activity [3]: 152.76 mg/dL
Activity [4]: 142.08 mg/dL

COc1cc(NC(C)=O)c(Cl)cc1C(=O)NCCc1ccc(S(=O)(=O)NC(=O)NC2CCCCC2)cc1
pKd [24]: 9.42

COc1ccc(S(=O)(=O)NCCc2ccc(S(=O)(=O)NC(=O)Nc3cccc4ccccc34)cc2)cc1
Activity [1]: 155.68 mg/dL
Activity [2]: 156.4 mg/dL
Activity [3]: 157.9 mg/dL
Activity [4]: 143.6 mg/dL

O=S(=O)(NCCc1ccc(S(=O)(=O)NC(=S)Nc2ccccc2)cc1)c1ccccc1
Activity [1]: 146.02 mg/dL
Activity [2]: 151.62 mg/dL
Activity [3]: 158.27 mg/dL
Activity [4]: 134.44 mg/dL
Activity [5]: 0.39 ng/mL
Activity [6]: 0.35 ng/mL
Activity [7]: 0.78 ng/mL
Ratio [8]: 0.31 ng/mg
Activity [9]: 6.93 mg
Activity [10]: 10.66 mg
Activity [11]: 68.09 IU/L

COc1ccc(S(=O)(=O)NCCc2ccc(S(=O)(=O)NC(=S)Nc3ccccc3)cc2)cc1
Activity [1]: 150.98 mg/dL
Activity [2]: 144.75 mg/dL
Activity [3]: 154.79 mg/dL
Activity [4]: 124.7 mg/dL
Activity [5]: 2.75 ng/mL
Activity [6]: 0.7 ng/mL
Activity [7]: 0.53 ng/mL
Ratio [8]: 0.77 ng/mg
Activity [9]: 7.24 mg
Activity [10]: 104.25 mg
Activity [11]: 108.01 IU/L

CC1(C)C2CCC1(CS(=O)(=O)NCCc1ccc(S(=O)(=O)NC(=S)Nc3ccccc3)cc1)C(=O)C2 (stereo not given)
Activity [1]: 151.58 mg/dL
Activity [2]: 160.61 mg/dL
Activity [3]: 149.03 mg/dL
Activity [4]: 149.35 mg/dL
